Usually IC50 stands for the midpoint of a concentration-inhibition curve.

≈ marks a conversion by molar mass, not a printed value.

In the first data set the test system is Mycolicibacterium smegmatis. Put plainly: Antimicrobial activity against Mycobacterium smegmatis str. MC2 155 ATCC 700084 assessed as inhibition of planktonic bacteria growth incubated for 48 hrs by broth microdilution method.
Details: not given
The format is organism-based. The method, boiled down:
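48 h preculture in 7H9 (ADC, 0.5% Tween 80) used to inoculate fresh 7H9 at 5 × 10^5 CFU mL-1 (OD600 0.006). Compounds added from 100 mM DMSO-d6 stocks and twofold serially diluted. Incubated stationary at 37 °C for 48 h, then 6 h more with alamarBlue. MIC = lowest concentration without visible growth. Duplicate, at least two separate runs.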
As for `CCCCCc1ccc(C(=O)Nc2ccc3[nH]c(N)nc3c2)cc1`, the MIC is 150 µM (≈ 48.4 µg/mL).
Still for that read-out and setting: to `CCCCCc1ccc(C(=O)Nc2ccc3c(c2)nc(N)n3CCCCc2ccccc2)cc1` belongs 100 µM (≈ 45.5 µg/mL); to `CCCCCc1ccc(C(=O)Nc2ccc3c(c2)nc(N)n3CCc2cccc(OC)c2)cc1`, 200 µM (≈ 91.3 µg/mL); to `CCCCCc1ccc(C(=O)Nc2ccc3c(c2)nc(N)n3Cc2ccccc2)cc1`, 100 µM (≈ 41.3 µg/mL).
As to `CCCCCCn1c(N)nc2cc(NC(=O)c3ccc(CCCCC)cc3)ccc21`, the MIC is above 200 µM.
Still for that read-out and setting: with `CCCCCc1ccc(C(=O)Nc2ccc3c(c2)nc(N)n3CCc2ccccc2)cc1` the figure was 100 µM (≈ 42.7 µg/mL); with `CCCCCc1ccc(C(=O)Nc2ccc3c(c2)nc(N)n3CCc2ccc(OC)cc2)cc1`, 120 µM (≈ 54.8 µg/mL).
On the same count and under the same terms, with `CCCCCc1ccc(C(=O)Nc2ccc3c(c2)nc(N)n3CCCC)cc1` the figure was above 200 µM.
Turning to `CCCCCc1ccc(C(=O)Nc2ccc3c(c2)nc(N)n3Cc2ccc(OC)cc2)cc1`, the MIC was above 200 µM.
With `CCCCCc1ccc(C(=O)Nc2ccc3c(c2)nc(N)n3CCCc2ccccc2)cc1`, the MIC was determined as 60 µM (≈ 26.4 µg/mL).
Regarding `CCCCCc1ccc(C(=O)Nc2ccc3c(c2)nc(N)n3CCc2ccccc2OC)cc1`, the MIC was found to be 120 µM (≈ 54.8 µg/mL).
Still for that read-out and setting: to `Nc1nc2cc(NC(=O)Nc3ccc(Cl)c(Cl)c3)ccc2n1CCCc1ccccc1` belongs 100 µM (≈ 45.4 µg/mL).
The same measure, in the same setting: to `Nc1nc2cc(C(=O)Nc3ccc(Cl)c(Cl)c3)ccc2n1CCCc1ccccc1` belongs 200 µM (≈ 87.9 µg/mL).
With `Nc1nc2cc(NC(=O)c3cc(Cl)cc(Cl)c3)ccc2n1CCCc1ccccc1`, the MIC turned out to be 200 µM (≈ 87.9 µg/mL).
Take `Nc1nc2cc(NC(=O)c3ccc(Cl)c(Cl)c3)ccc2n1CCCc1ccccc1`: the MIC stood at 200 µM (≈ 87.9 µg/mL).
On the same count and under the same terms, to `CCCCCCCCCn1c(N)nc2cc(NC(=O)c3ccc(CCCCC)cc3)ccc21` belongs 200 µM (≈ 89.7 µg/mL).
The same measure, in the same setting: to `CCCCCc1ccc(C(=O)Nc2ccc3c(c2)nc(N)n3CCCc2ccccc2Br)cc1` belongs 120 µM (≈ 62.3 µg/mL).
Same read-out and setting: with `CCCCCc1ccc(C(=O)Nc2ccc3c(c2)nc(N)n3CCCc2ccc(OC)cc2)cc1` the figure was 100 µM (≈ 47.1 µg/mL); with `CCCCCc1ccc(C(=O)Nc2ccc3c(c2)nc(N)n3CCCc2ccc(Cl)cc2)cc1`, 120 µM (≈ 57 µg/mL); with `CCCCCc1ccc(C(=O)Nc2ccc3c(c2)nc(N)n3CCCc2cccc(Br)c2)cc1`, 100 µM (≈ 51.9 µg/mL).
Consider `CCCCCc1ccc(C(=O)Nc2ccc3c(c2)nc(N)n3CCCc2ccc(Br)cc2)cc1`, for which the MIC was found to be 100 µM (≈ 51.9 µg/mL).
Still for that read-out and setting: to `CCCCCc1ccc(C(=O)Nc2ccc3c(c2)nc(N)n3CCCc2ccc(F)cc2)cc1` belongs 120 µM (≈ 55 µg/mL).

The subject of the next data set is Mycolicibacterium smegmatis. Description: Potentiation of ampicillin-induced antimicrobial activity against Mycobacterium smegmatis str. MC2 155 ATCC 700084 assessed as fold reduction in ampicillin MIC at 20 uM incubated for 48 hrs by broth microdilution method. Format: functional.
Details: not given
A general note: Broth dilution looks for growth in wells or tubes with falling amounts of substance.
Take `CCCCCc1ccc(C(=O)Nc2ccc3c(c2)nc(N)n3CCCc2ccccc2)cc1`: the “fold change (FC)” value came out at 16.
As for `Nc1nc2cc(NC(=O)Nc3ccc(Cl)c(Cl)c3)ccc2n1CCCc1ccccc1`, the “fold change (FC)” value is 2.
Same read-out and setting: to `CCCCCc1ccc(C(=O)Nc2ccc3c(c2)nc(N)n3CCCc2ccc(OC)cc2)cc1` belongs 4; to `CCCCCc1ccc(C(=O)Nc2ccc3c(c2)nc(N)n3CCCc2ccc(Cl)cc2)cc1`, 4.
On the same count and under the same terms, to `CCCCCc1ccc(C(=O)Nc2ccc3c(c2)nc(N)n3CCCc2ccc(Br)cc2)cc1` belongs 4.
Regarding `CCCCCc1ccc(C(=O)Nc2ccc3c(c2)nc(N)n3CCCc2ccc(F)cc2)cc1`, the “fold change (FC)” value was determined as 4.

The subject of another data set is Mycolicibacterium smegmatis. Put plainly: Antibiofilm activity against Mycobacterium smegmatis str. MC2 155 ATCC 700084 assessed as inhibition of biofilm formation incubated for 48 hrs by crystal violet reporter assay. Format: functional, organism-based.
Details: not given
The method, boiled down:
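48 h culture subcultured to 0.01 in M9 minimal salts medium containing compound. Incubated in PVC plates, stationary, 37 °C, 48 hr. Wells washed with water, stained 30 min with 0.1% crystal violet, and eluted with 95% ethanol for 10 min. OD540 read; % inhibition taken versus untreated wells. Duplicate wells, at least two separate runs.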
On the technique in general: A reporter such as luciferase makes a cellular process visible.
`CCCCCc1ccc(C(=O)Nc2ccc3c(c2)nc(N)n3CCCc2ccccc2)cc1`: the MBIC50 is 8 µM.

Staying with this data set, now noted: Mycolicibacterium smegmatis, MC2 155 ATCC 700084, 48 h.
`CCCCCc1ccc(C(=O)Nc2ccc3[nH]c(N)nc3c2)cc1`: the IC50 worked out at 13.6 µM.
The same measure, in the same setting: to `CCCCCc1ccc(C(=O)Nc2ccc3c(c2)nc(N)n3CCCCc2ccccc2)cc1` belongs 4.3 µM; to `CCCCCc1ccc(C(=O)Nc2ccc3c(c2)nc(N)n3CCc2cccc(OC)c2)cc1`, 12.5 µM; to `CCCCCc1ccc(C(=O)Nc2ccc3c(c2)nc(N)n3Cc2ccccc2)cc1`, 12.2 µM.
The same measure, in the same setting: to `CCCCCCn1c(N)nc2cc(NC(=O)c3ccc(CCCCC)cc3)ccc21` belongs 25.6 µM; to `CCCCCc1ccc(C(=O)Nc2ccc3c(c2)nc(N)n3CCc2ccccc2)cc1`, 5.4 µM.
As for `CCCCCc1ccc(C(=O)Nc2ccc3c(c2)nc(N)n3CCc2ccc(OC)cc2)cc1`, the IC50 amounted to 8.8 µM.
Same read-out and setting: with `CCCCCc1ccc(C(=O)Nc2ccc3c(c2)nc(N)n3CCCC)cc1` the figure was 22.4 µM.
On the same count and under the same terms, with `CCCCCc1ccc(C(=O)Nc2ccc3c(c2)nc(N)n3Cc2ccc(OC)cc2)cc1` the figure was 12.5 µM.
The same measure, in the same setting: with `CCCCCc1ccc(C(=O)Nc2ccc3c(c2)nc(N)n3CCCc2ccccc2)cc1` the figure was 3.5 µM; with `CCCCCc1ccc(C(=O)Nc2ccc3c(c2)nc(N)n3CCc2ccccc2OC)cc1`, 11.3 µM.
For `Nc1nc2cc(NC(=O)Nc3ccc(Cl)c(Cl)c3)ccc2n1CCCc1ccccc1`, the IC50 is 2.6 µM.
In the case of `Nc1nc2cc(C(=O)Nc3ccc(Cl)c(Cl)c3)ccc2n1CCCc1ccccc1`, the IC50 was 8.6 µM.
The same measure, in the same setting: with `Nc1nc2cc(NC(=O)c3cc(Cl)cc(Cl)c3)ccc2n1CCCc1ccccc1` the figure was 9.4 µM; with `Nc1nc2cc(NC(=O)c3ccc(Cl)c(Cl)c3)ccc2n1CCCc1ccccc1`, 8.8 µM; with `CCCCCCCCCn1c(N)nc2cc(NC(=O)c3ccc(CCCCC)cc3)ccc21`, 23.2 µM.
The same measure, in the same setting: with `CCCCCc1ccc(C(=O)Nc2ccc3c(c2)nc(N)n3CCCc2ccccc2Br)cc1` the figure was 10.5 µM.
In the case of `CCCCCc1ccc(C(=O)Nc2ccc3c(c2)nc(N)n3CCCc2ccc(OC)cc2)cc1`, the IC50 is 4.3 µM.
Same read-out and setting: to `CCCCCc1ccc(C(=O)Nc2ccc3c(c2)nc(N)n3CCCc2ccc(Cl)cc2)cc1` belongs 6.4 µM.
`CCCCCc1ccc(C(=O)Nc2ccc3c(c2)nc(N)n3CCCc2cccc(Br)c2)cc1`: the IC50 stood at 9.2 µM.
Same read-out and setting: with `CCCCCc1ccc(C(=O)Nc2ccc3c(c2)nc(N)n3CCCc2ccc(Br)cc2)cc1` the figure was 6.2 µM.
As to `CCCCCc1ccc(C(=O)Nc2ccc3c(c2)nc(N)n3CCCc2ccc(F)cc2)cc1`, the IC50 was found to be 3.6 µM.

Another data set has as its system Mycolicibacterium smegmatis. Description: Potentiation of cefotaxime-induced antimicrobial activity against Mycobacterium smegmatis str. MC2 155 ATCC 700084 assessed as fold reduction in cefotaxime MIC at 20 uM incubated for 48 hrs by broth microdilution method. Format: functional.
Details: not given
For `CCCCCc1ccc(C(=O)Nc2ccc3c(c2)nc(N)n3CCCc2ccccc2)cc1`, the “fold change (FC)” value amounted to 128.
Still for that read-out and setting: with `Nc1nc2cc(NC(=O)Nc3ccc(Cl)c(Cl)c3)ccc2n1CCCc1ccccc1` the figure was 2.
For the compound `CCCCCc1ccc(C(=O)Nc2ccc3c(c2)nc(N)n3CCCc2ccc(OC)cc2)cc1`, the “fold change (FC)” value was determined as 16.
With `CCCCCc1ccc(C(=O)Nc2ccc3c(c2)nc(N)n3CCCc2ccc(Cl)cc2)cc1`, the “fold change (FC)” value worked out at 8.
`CCCCCc1ccc(C(=O)Nc2ccc3c(c2)nc(N)n3CCCc2ccc(Br)cc2)cc1`: the “fold change (FC)” value amounted to 16.
With `CCCCCc1ccc(C(=O)Nc2ccc3c(c2)nc(N)n3CCCc2ccc(F)cc2)cc1`, the “fold change (FC)” value is 64.

The values above are taken from ChEMBL document CHEMBL4368897, “Using 2-aminobenzimidazole derivatives to inhibit Mycobacterium smegmatis biofilm formation” (Medchemcomm, 2019).
